Activity calls are given as the source filed them. No cut-off for these calls is given here.
Key:
[1] = Stabilization of BCL2 promoter G-quadruplex DNA (unknown origin) assessed as effect on melting temperature at 15 uM by circular dichroism spectroscopic assay; type: ADME
Method in brief: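 G-quadruplex at 3 µM, with or without 15 µM compound, in 10 mM Tris-HCl pH 7.2 containing 2 mM KCl; CD recorded every 5 °C from 25 to 95 °C at a heating rate of 1 °C/min.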

[2] = species on record: Homo sapiens; assay: Stabilization of c-Myc promoter G-quadruplex DNA in human Raji cells assessed as downregulation of exon 1 transcriptional level after 6 hrs by RT-PCR analysis; type: cell-based
Method in brief: (§1)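 RAJI and CA46 cells treated 6 h over a concentration range; total RNA reverse-transcribed (oligo dT18, M-MLV, 42 °C 1 h then 85 °C 5 min); exon 1 and exon 2 amplified by real-time PCR with exon-specific primers, products run on 1% agarose gel; three repeats.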

[3] = species on record: Homo sapiens; assay: Stabilization of c-Myc promoter G-quadruplex DNA in human Raji cells assessed as downregulation of exon 2 transcriptional level after 6 hrs by RT-PCR analysis; type: cell-based; method in brief: as §1
[4] = system: HeLa; assay: Cytotoxicity against human HeLa cells assessed as reduction in cell viability after 24 hrs by MTT assay; type: functional, cell-based
Method in brief: (§2)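 Cells seeded at 5.0×10^3 per well, exposed to compound for 24 h; MTT (2.5 mg/mL) added for 4 h, formazan dissolved in DMSO, OD read at 570 nm. Triplicate; IC50 from curves of mean OD against concentration.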

[5] = system: A-375; assay: Cytotoxicity against human A375 cells assessed as reduction in cell viability after 24 hrs by MTT assay; type: functional, cell-based; details: A-375, 24 h; method in brief: as §2
[6] = Cytotoxicity against mouse primary mesangial cells assessed as reduction in cell viability after 24 hrs by MTT assay; type: cell-based; method in brief: as §2
[7] = system: SiHa; assay: Cytotoxicity against human SiHa cells assessed as cell growth inhibition at 1.2 to 3 uM after 130 hrs by RTCA assay; type: functional, cell-based
Method in brief: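 Cells seeded at 2000 per well on impedance plates, settled 20 min at room temperature, profiled 24 h; medium then replaced with compound-containing medium and cells monitored to 130 h total. Cell index normalized to 1.0 at the time point just before compound addition.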

[8] = system: SiHa; assay: Induction of cell cycle arrest in human SiHa cells assessed as accumulation at G0/G1 phase after 12 hrs by propidium iodide-staining based FACS analysis; type: functional
Method in brief: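 SiHa cells treated 12 h, fixed in 70% ethanol at 4 °C overnight, stained with 50 µg/mL PI plus 75 KU/mL RNase A in PBS for 30 min in the dark at room temperature; flow cytometry, 1.6×10^4 events per sample, cell cycle distribution analyzed.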

[9] = system: SiHa; assay: Induction of apoptosis in human SiHa cells assessed as late apoptotic cells at 5 uM after 24 hrs by Annexin V-FITC/propidium iodide-staining based flow cytometric analysis; type: functional
[10] = species on record: Homo sapiens; assay: Stabilization of c-Myc G-quadruplex DNA in human SiHa cells assessed as inhibition of c-Myc mRNA level at 1.25 to 5 uM after 6 hrs by RT-PCR method; type: cell-based
Method in brief: (§3)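 SiHa cells (2.0×10^5) dosed 6 h; total RNA reverse-transcribed with oligo dT18 primer and M-MLV (42 °C 1 h, 85 °C 5 min); PCR 95 °C 5 min then 30 cycles (95 °C 30 s, 58 °C 30 s, 72 °C 40 s); products checked on agarose gel.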

[11] = Stabilization of Bcl2 G-quadruplex DNA in human SiHa cells assessed as effect on Bcl2 mRNA level at 1.25 to 5 uM fter 6 hrs by RT-PCR method; type: ADME, cell-based
Method in brief: (§4)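 SiHa cells (2.0×10^5 per well) treated 6 h; total RNA (2 µg) reverse-transcribed with oligo dT18 and M-MLV at 42 °C for 1 h, 85 °C for 5 min; PCR: 95 °C 5 min, then 30 cycles of 95 °C 30 s, 58 °C 30 s, 72 °C 40 s; products checked on agarose gel.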

[12] = Stabilization of c-Kit G-quadruplex DNA in human SiHa cells assessed as effect on c-Kit mRNA level at 1.25 to 5 uM fter 6 hrs by RT-PCR method; type: ADME, cell-based; method in brief: as §3
[13] = Stabilization of KRAS G-quadruplex DNA in human SiHa cells assessed as effect on […] mRNA level at 1.25 to 5 uM fter 6 hrs by RT-PCR method; type: ADME, cell-based; method in brief: as §4
[14] = system: SiHa; assay: Induction of cell cycle arrest in human SiHa cells assessed as downregulation of CDK6 protein levels after 24 hrs by Western blot analysis; type: functional, cell-based
Method in brief: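 SiHa cells (2.0×10^5 per well) treated 24 h, lysed at 4 °C for 30 min, supernatant cleared at 15,000 rpm; protein measured by BCA, 30 µg resolved on 10% SDS-PAGE, transferred to nitrocellulose, blocked in 5% milk/TBS-Tween 1 h, primary antibodies overnight at 4 °C, HRP secondaries 2 h at room temperature.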

[15] = Binding affinity to up to 1 uM c-MYC promoter G-quadruplex pu22 DNA (unknown origin) after 1 min by fluorescence titration method
Method in brief: (§5)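 Oligonucleotide stock added stepwise to fixed-concentration compound in 10 mM Tris-HCl pH 7.2, 100 mM KCl; equilibrated ≥1 min after each addition, emission read with excitation at 350 nm. KD from fitting titration data to the Benesi–Hildebrand equation; 1:1 stoichiometry checked by Job plot.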

[16] = Binding affinity to up to 10 uM hybrid telomeric htg22 G-quadruplex DNA (unknown origin) at 1 uM after 1 min by fluorescence spectroscopic analysis; type: ADME; method in brief: as §5
[17] = Binding affinity to 1 uM BCL2 promoter G-quadruplex DNA (unknown origin) at 1 uM after 1 min by fluorescence spectroscopic analysis; type: ADME
Method in brief: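 Fluorescence emission spectra of 1 µM compound mixed with 1 µM pre-annealed oligonucleotide (G-quadruplexes folded in 100 mM KCl by heating to 95 °C for 5 min, slow cooling), in Tris-HCl buffer.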

[18] = Stabilization of PDGFA G-quadruplex DNA in human SiHa cells assessed as effect on PDGFA mRNA level at 1.25 to 5 uM fter 6 hrs by RT-PCR method; type: ADME, cell-based; method in brief: as §4
[19] = system: SiHa; assay: Antitumor activity against human SiHa cells xenografted in nude BALB/c mouse assessed as tumor growth inhibition at 5 to 20 mg,kg, ip administered every other day for 24 days; type: functional, organism-based; details: TDE = time-dependent effect
Method in brief: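 BALB/c nude mice (5 weeks old) given 1×10^7 SiHa cells subcutaneously in right flank; at ~50 mm3 tumor volume, randomized (10 per group) and dosed intraperitoneally every other day for 24 days; controls got equal-volume saline. Caliper volume as 1/2 × length × width2; tumors weighed at end; inhibition rate = (1 − mean treated tumor weight/mean control tumor weight) × 100%.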

CCn1c2ccccc2c2cc(-c3nc(-c4ccc(N5CCN(C)CC5)cc4)c(-c4ccc(N5CCN(C)CC5)cc4)n3-c3ccc(OC)cc3)ccc21
Activity [1]: Not Active
Activity [2]: Dose-dependent effect
Activity [3]: Dose-dependent effect
IC50 [4]: 2.1 µM
IC50 [5]: 4.2 µM
IC50 [6]: 15.6 µM
growth inhibition (GI) [7]: Active
Activity [8]: Dose-dependent effect
Activity [9]: 52%
inhibition [10]: Active
Activity [11]: Not Active
Activity [12]: Not Active
Activity [13]: Not Active
Activity [14]: Dose-dependent effect
Kd [15]: 0.1 µM
Activity [16]: Not Active
Activity [17]: Not Active
Activity [18]: Not Active
TGI [19]: Tde

— ChEMBL document CHEMBL4033789, “Discovery of a New Four-Leaf Clover-Like Ligand as a Potent c-MYC Transcription Inhibitor Specifically Targeting the Promoter G-Quadruplex” (J Med Chem, 2018)
